High-throughput results as filed in PubChem BioAssay.
Dynein cargo inh – inhibitors of GR-EGFP nuclear translocation, primary screen, dynein cargo transport inhibitor project, imaging, high-content, 3617.4 mouse cells | test concentration mostly 20 µM; stimulated with dexamethasone, 1 µM; active compounds read low | z-score, hits read low | AID 1381, 2008 | 0.47% of 220,000 active;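 active means plate z-score of nuclear minus cytoplasmic receptor signal below a set negative limit, without overly bright fluorescence or cell loss, cut at about -3.5 in these data, passing the limit was not always enough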;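 further: z-score of nuclear minus cytoplasmic ring GR-EGFP intensity difference per well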
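Buffer or medium: tet-free medium with charcoal-stripped serum / Also added: dexamethasone agonist, 1.0 µM final, for 30 min / Timing: induction 48 h, compound 1 h, agonist 30 min / Measured by: high-content fluorescence imaging after fixation / Read-out: nuclear-to-cytoplasmic GR-EGFP distribution per well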
ROMK mod – ROMK potassium channel modulators, primary screen, cell-based, thallium flux, MLSMR library; ATP-sensitive inward rectifier potassium channel 1 (Homo sapiens), P48048; Tet-inducible ROMK, thallium flux fluorescence; actives lie on both sides; B-score at 10 µM; 2% of 130,000 active; AID 1918, 2009;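 active means signal ratio slope over the read window, or its plate-corrected B-score, at least 3 SD from the plate mean, either direction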;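 further: B-score of the F/F0 ratio slope over 7 to 12 s after thallium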
KCC2 mod – KCC2 cotransporter modulators, thallium flux, primary screen, cell-based, HEK293 KCC2, FluoZin-2 fluorescence, MLSMR. AID 1456, 2008. KCC2 cells, thallium flux FluoZin-2 fluorescence. 2.2% of 190,000 active. B-score of Tl+ flux slope (higher = more flux/activation; lower = inhibition) at 10 µM. Solute carrier family 12 member 5 (Homo sapiens), Q9H2X9;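 active means thallium flux slope and its plate-corrected score both differing from the plate sample mean at a set confidence after two filtering rounds, in either direction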;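 further: slope of fluorescence scaled to starting intensity during 10 to 20 s after thallium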
Target sequence (Q9H2X9 whole entry, looked up): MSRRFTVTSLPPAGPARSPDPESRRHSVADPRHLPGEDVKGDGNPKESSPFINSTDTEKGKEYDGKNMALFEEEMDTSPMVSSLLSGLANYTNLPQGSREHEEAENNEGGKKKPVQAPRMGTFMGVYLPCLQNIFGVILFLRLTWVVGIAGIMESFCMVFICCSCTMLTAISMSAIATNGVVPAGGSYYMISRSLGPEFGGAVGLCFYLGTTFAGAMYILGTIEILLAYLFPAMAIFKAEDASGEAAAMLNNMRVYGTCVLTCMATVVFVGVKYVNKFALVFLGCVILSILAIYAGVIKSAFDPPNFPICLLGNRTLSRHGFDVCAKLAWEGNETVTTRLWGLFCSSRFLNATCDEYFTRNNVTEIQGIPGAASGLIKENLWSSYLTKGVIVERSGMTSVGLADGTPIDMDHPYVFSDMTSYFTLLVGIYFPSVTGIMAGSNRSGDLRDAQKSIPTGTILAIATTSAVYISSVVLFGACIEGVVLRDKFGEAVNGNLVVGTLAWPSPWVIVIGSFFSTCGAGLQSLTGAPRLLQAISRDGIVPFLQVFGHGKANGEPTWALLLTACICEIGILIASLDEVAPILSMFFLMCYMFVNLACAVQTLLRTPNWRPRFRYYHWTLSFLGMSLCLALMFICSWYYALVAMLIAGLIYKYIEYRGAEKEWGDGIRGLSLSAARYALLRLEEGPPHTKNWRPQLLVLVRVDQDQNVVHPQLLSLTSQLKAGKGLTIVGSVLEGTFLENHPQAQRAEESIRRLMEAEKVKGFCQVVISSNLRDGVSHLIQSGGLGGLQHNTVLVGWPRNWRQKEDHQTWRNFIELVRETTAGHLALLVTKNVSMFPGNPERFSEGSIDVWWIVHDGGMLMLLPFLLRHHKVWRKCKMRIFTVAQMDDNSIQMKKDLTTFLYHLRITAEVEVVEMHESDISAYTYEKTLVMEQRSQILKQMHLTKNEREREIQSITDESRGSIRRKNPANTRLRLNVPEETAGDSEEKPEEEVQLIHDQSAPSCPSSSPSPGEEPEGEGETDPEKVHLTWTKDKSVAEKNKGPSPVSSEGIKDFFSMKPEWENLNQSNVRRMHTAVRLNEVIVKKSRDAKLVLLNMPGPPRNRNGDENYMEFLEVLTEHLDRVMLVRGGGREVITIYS
DTT redox prof – compounds producing H2O2 with reducing agent – biochemical, NIH compound library profiling, artefact control for MLSCN library redox annotation, primary screen; 0.03% of 200,000 active; activation, % at 10 µM; DTT-dependent redox cycling H2O2, phenol red/HRP absorbance; 100% = 100 µM peroxide control, 0% = buffer;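 active means activation of at least 50% relative to the plate's high and low controls in the primary single-dose screen; inactive means activation below 50%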;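 further: compound incubated with DTT at 0.8 mM final as the reducing agent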
Autophagy mod – autophagy modulators in MEF cells, primary screen, imaging, high-content, MEF GFP-LC3; MEF GFP-LC3 puncta imaging; test concentration mostly 10 µM; calls only at 10 µM (by protocol); 0.98% of 190,000 active; AID 463193, 2010;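 active means percentage of spot-positive cells more than 3 SD above its plate mean, without a fluorescence outlier flag or 80% toxicity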;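 further: spot-positive cell cutoff set from DMSO-treated cells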
* hit, by the source's call; i = inactive; · = no result shown; + = active, no number. Rows were chosen to be rich in hits. Some 4.1% of all compounds tested hit in one or more screens of this group.

SMILES	Dynein cargo inh	ROMK mod	KCC2 mod	DTT redox prof	Autophagy mod
Cc1cccc(N(CC(O)CON=C2c3ccccc3-c3ccccc32)S(C)(=O)=O)c1 (stereo unspecified)	-0.789	·	-0.406	2.2	i
Cc1ccccc1-n1nnnc1SCC(=O)NCC1CCCO1 (stereo unspecified)	-0.878	0.0141	1.1	-1.9	+
CCCc1ccc2c(N)c(C#N)sc2n1	-1.53	1.03	·	0.5	i
Cc1ccc(-n2ncc3c(=O)n(CC(=O)N4CCCc5ccccc54)cnc32)cc1C	0.363	·	-3.35*	0.6	i
O=c1c2ccc([N+](=O)[O-])cc2ncn1CCOc1cccc(Br)c1	1.05	0.302	0.65	-0.2	+
CCCCC(=O)c1ccc(O)cc1O	-0.489	0.783	0.0188	0.6	+
COc1cc2oc3ccccc3c2cc1N(CC(=O)N(C)C)S(=O)(=O)c1ccc(C)cc1	-1.06	0.0103	-0.871	-1.5	i
CCOc1ncccc1C(=O)NCc1ccccc1Cl	-0.748	-0.192	-1.15	-0.2	i
S=c1[nH]nc(-c2cc3ccccc3o2)n1Cc1ccccc1	0.0415	-0.828	27.7*	-0.5	i
Cc1ccccc1C(=O)NNC(=S)NC(=O)COc1ccccc1	0.0318	1.82	19.5*	0.3	i
CCc1cc(C(=O)OC)c(NC(=O)CC2Nc3cc(C)c(C)cc3NC2=O)s1 (stereo unspecified)	0.573	0.116	0.892	0.5	+
COCCSc1ccccc1C(=O)Nc1ccccc1C#N	3.53	0.488	0.481	0.2	i
COc1ccccc1OCC(O)Cn1c(=N)n(CCN2CCCCC2)c2ccccc21 (stereo unspecified)	1.04	·	-0.213	3.3	+
Nc1cc(=O)[nH]n1C1CCCCC1	1.55	·	0.0454	-0.8	+
CCc1ccc2nc(SCC(=O)Nc3ccccc3N3CCOCC3)c(C#N)cc2c1	0.445	·	0.827	·	·
O=[N+]([O-])c1ccc(-c2ccc(/C=N/Nc3nc(N4CCCC4)nc(N4CCCC4)n3)o2)cc1	2.49	-0.621	0.958	1.2	+
CCOc1ccc(-c2nc(N)ncc2Oc2cccc(OC)c2)c(O)c1	-1.29	1.07	-1.05	0.2	i
Cn1c(/C(C#N)=C/c2ccncc2)nc2ccccc21	0.961	-3.64*	1.04	-0.5	i
CC(=O)c1cc2c(cc1NS(=O)(=O)c1ccccc1F)OCO2	1.73	0.0119	0.71	-1.0	i
COc1ccc(-c2cc(-c3cccnc3)c(C#N)c(N)n2)cc1	-0.819	1.68	0.755	·	·
CCOc1ccc2nc(N3CCCC(C(=O)NCCCN4CCOCC4)C3)sc2c1 (stereo unspecified)	0.727	·	0.783	-0.7	+
O=c1cc(-c2ccccc2Cl)oc2ccc([N+](=O)[O-])c(O)c12	-0.367	0.351	2.41	0.7	i
Cc1ccccc1N=Nc1c(C)[nH]n(C(N)=S)c1=O	-0.195	-0.558	10.6*	-0.1	i
Cc1csc(C(C)N(C)C(=O)CCc2nnc(CCc3ccccc3)o2)n1 (stereo unspecified)	-0.574	·	-2.53	-0.7	i
O=[N+]([O-])c1cccc(-c2ccc(/C=N/NC(=S)Nc3ccccc3)o2)c1	-1.28	1.19	0.497	-2.9	+
SMILES	Dynein cargo inh	ROMK mod	KCC2 mod	DTT redox prof	Autophagy mod
Oc1cc(NCc2cccnc2)ccc1-c1nc2ccccc2o1	-0.555	·	0.0125	3.4	+
Cc1ccc(NC(=O)CSC(N)=O)cc1Cl	-0.0847	·	-3.54*	5.5	i
CCN(Cc1ccncc1)Cc1c(O)ccc2cc(Br)ccc12	-0.752	-0.117	-0.685	-0.2	i
COC(=O)c1ccc(NC(=O)CN2CCN(c3ccc(Cl)cc3)CC2)cc1	-0.0622	·	0.0714	0.3	+
O=C(NCCN1CCOCC1)c1ccc2c(c1)N(Cc1ccccc1F)C(=O)c1ccccc1S2	0.599	-1.03	0.00348	-0.5	+
CCOC(=O)c1nsnc1NCCSC(=N)N	0.573	0.647	2.09	0.1	i
CC(Cc1ccccc1)C(=O)Nc1ccccc1 (stereo unspecified)	1.82	-0.549	0.428	-0.6	i
Cc1cc(S(=O)(=O)NCC(C)C)ccc1OCC(=O)NCc1ccco1	-0.295	·	0.4	-1.0	i
OC(CNCc1ccc(Cl)cc1)(c1ccccc1)c1ccc(F)cc1 (stereo unspecified)	0.119	-1.31	0.74	-1.0	+
O=C(Nc1ccc2c(c1)OCO2)c1noc2c1CCCCC2	1.11	0.195	·	-1.3	+
CC1(C)CC(=O)C(C2C3=C(CC(C)(C)CC3=O)Oc3ccccc32)C(=O)C1 (stereo unspecified)	-1.11	0.00286	0.226	·	·
Cn1c(N)c(C(=O)CSc2nc3ccccc3[nH]2)c(=O)n(C)c1=O	0.0331	0.879	0.18	·	·
Cc1ccc(C(=O)NC(=S)N2CCN(c3ccc([N+](=O)[O-])cc3)CC2)cc1	-0.68	·	2.83	-0.1	i
CC(=O)Oc1ccc(C(=O)Cc2ccc3ccccc3n2)c(O)c1C	-0.547	·	0.447	-0.2	i
CCOC(=O)c1c(C)[nH]c(C(=O)OCC(=O)N2CCc3ccccc32)c1C	4.16	0.0758	-0.0046	3.6	+
CCCn1c(NC(=O)c2ccccc2)nc2ccccc21	2.83	·	9.93*	0.9	i
Cc1cc(=O)oc2cc(OCc3ccc(C(=O)OCC(=O)Nc4ccc(N(C)C)cc4)cc3)ccc12	1.84	-0.216	-0.15	-2.1	i
COc1ccccc1C(=O)N=Nc1c(O)[nH]c2ccc([N+](=O)[O-])cc12	0.565	0.0413	-1.42	-0.1	+
CCOC(=O)C1CCN(C(=O)c2ccc(CNS(=O)(=O)c3ccc(OC)cc3)cc2)CC1	-0.28	-1.31	0.00226	-1.0	+
CC(C)(C)C(=O)NC(n1cnc2c(N3CCOCC3)ncnc21)C(Cl)(Cl)Cl (stereo unspecified)	0.207	-0.0247	-1.49	-0.3	i
Cc1cc(OCC(=O)Nc2ccc(F)c(F)c2)nc(C(C)C)n1	-0.903	0.318	0.079	-0.1	i
CCC1(CC)NC(=O)N(CC(=O)OCC(=O)Nc2sccc2C#N)C1=O	-0.45	0.584	-0.379	0.4	i
CCN(CC)CCNC(=O)c1c(C)n(-c2ccccc2)c2cc(Br)c(OC)cc12	-5.18	·	0.678	1.1	+
Cc1noc(C)c1COc1cccc(C(=O)OCC(=O)N2CC(=O)Nc3ccccc32)c1	0.287	·	-2.39	-0.4	+
